Test results taken from ChEMBL document CHEMBL3244169, “(1-(3-(Phenothiazin-10-yl)propyl)-4-piperidinyl)phenylmethanones, a novel class of long-acting neuroleptic agents” (J Med Chem, 1978).
Calls of active or inactive are those of the source. No cut-off for these calls is given here.

Key:
Mus musculus [1] = experiment: Neuroleptic activity in mouse assessed as suppression of conditioned avoidance behavior by measuring mean correct responses level at 10 mg/kg, ip administered 8 hrs prior to electric shock challenge; assay type: functional; settings: route intraperitoneal
How it was run: (§1)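 After 20 s a solenoid pushed each mouse back onto the grid, leaving 5 s to return and avoid the next shock. Trained mice reaching 90–100% correct avoidance (3–5 per group) received 10 mg/kg ip. Twenty trials were run before dosing and at intervals after. Percent correct avoidance per animal was averaged per group.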

Mus musculus [2] = experiment: Neuroleptic activity in mouse assessed as suppression of conditioned avoidance behavior by measuring mean correct responses level at 10 mg/kg, ip administered 1 day prior to electric shock challenge; assay type: functional; settings: route intraperitoneal; how it was run: as §1
Mus musculus [3] = experiment: Neuroleptic activity in mouse assessed as suppression of conditioned avoidance behavior by measuring mean correct responses level at 10 mg/kg, ip administered 2 days prior to electric shock challenge; assay type: functional; settings: route intraperitoneal; how it was run: as §1
Mus musculus [4] = experiment: Neuroleptic activity in mouse assessed as suppression of conditioned avoidance behavior by measuring mean correct responses level at 10 mg/kg, ip administered 3 days prior to electric shock challenge; assay type: functional; settings: route intraperitoneal; how it was run: as §1
Mus musculus [5] = experiment: Neuroleptic activity in mouse assessed as suppression of conditioned avoidance behavior by measuring mean correct responses level at 10 mg/kg, ip administered 4 hrs prior to electric shock challenge; assay type: functional; settings: route intraperitoneal; how it was run: as §1
Mus musculus [6] = experiment: Neuroleptic activity in ip dosed ICR-DUB mouse assessed as survival administered 2 days prior to d-amphetamine challenge measured after 24 hrs; assay type: functional
Mus musculus [7] = experiment: Neuroleptic activity in ip dosed ICR-DUB mouse assessed as survival administered 3 days prior to d-amphetamine challenge measured after 24 hrs; assay type: functional
Mus musculus [8] = experiment: Neuroleptic activity in ip dosed ICR-DUB mouse assessed as survival administered 4 days prior to d-amphetamine challenge measured after 24 hrs; assay type: functional
Mus musculus [9] = experiment: Neuroleptic activity in ip dosed ICR-DUB mouse assessed as survival administered 5 days prior to d-amphetamine challenge measured after 24 hrs; assay type: functional
Mus musculus [10] = experiment: Neuroleptic activity in ip dosed ICR-DUB mouse assessed as survival administered 7 days prior to d-amphetamine challenge measured after 24 hrs; assay type: functional
Mus musculus [11] = experiment: Neuroleptic activity in mouse assessed as suppression of conditioned avoidance behavior by measuring mean correct responses level at 10 mg/kg, ip administered immediately prior to electric shock challenge; assay type: functional; settings: route intraperitoneal; how it was run: as §1
Mus musculus [12] = experiment: Neuroleptic activity in mouse assessed as suppression of conditioned avoidance behavior by measuring mean correct responses level at 10 mg/kg, ip administered 1 hr prior to electric shock challenge; assay type: functional; settings: route intraperitoneal; how it was run: as §1
Mus musculus [13] = experiment: Neuroleptic activity in mouse assessed as suppression of conditioned avoidance behavior by measuring mean correct responses level at 10 mg/kg, ip administered 2 hrs prior to electric shock challenge; assay type: functional; settings: route intraperitoneal; how it was run: as §1
Mus musculus [14] = experiment: Neuroleptic activity in ip dosed ICR-DUB mouse assessed as survival administered 1 hr prior to d-amphetamine challenge measured after 24 hrs; assay type: functional
Mus musculus [15] = experiment: Neuroleptic activity in ip dosed ICR-DUB mouse assessed as survival administered 16 hrs prior to d-amphetamine challenge measured after 24 hrs; assay type: functional
Mus musculus [16] = experiment: Neuroleptic activity in ip dosed ICR-DUB mouse assessed as survival administered 4 hrs prior to d-amphetamine challenge measured after 24 hrs; assay type: functional
Mus musculus [17] = experiment: Toxicity in ICR-DUB mouse assessed as depression at 60 mg/kg, ip measured for 5 days; assay type: organism-based; design: dose 60 mg/kg, route intraperitoneal; settings: in vivo, 120 h
Mus musculus [18] = experiment: Toxicity in ICR-DUB mouse assessed as reduction in food intake at 60 mg/kg, ip; assay type: organism-based; design: dose 60 mg/kg, route intraperitoneal; settings: in vivo
Mus musculus [19] = experiment: Toxicity in ICR-DUB mouse assessed as grooming of coat at 60 mg/kg, ip; assay type: organism-based; design: dose 60 mg/kg, route intraperitoneal; settings: in vivo
Mus musculus [20] = experiment: Neuroleptic activity in mouse assessed as suppression of conditioned avoidance behavior by measuring mean correct responses level at 10 mg/kg, ip administered 4 days prior to electric shock challenge; assay type: functional; settings: route intraperitoneal; how it was run: as §1
Mus musculus [21] = experiment: Toxicity in ICR-DUB mouse assessed as grooming at 50 mg/kg, ip measured during first 24 hrs; assay type: organism-based; design: dose 50 mg/kg, route intraperitoneal; settings: in vivo
Mus musculus [22] = experiment: Neuroleptic activity in ip dosed ICR-DUB mouse assessed as survival administered 6 days prior to d-amphetamine challenge measured after 24 hrs; assay type: functional
Mus musculus [23] = experiment: Toxicity in ICR-DUB mouse assessed as CNS depression at 50 mg/kg, ip measured for 24 hrs; assay type: organism-based; design: dose 50 mg/kg, route intraperitoneal; settings: in vivo
Mus musculus [24] = experiment: Toxicity in ICR-DUB mouse assessed as mild sedation at 50 mg/kg, ip measured for 6 days; assay type: organism-based; design: dose 50 mg/kg, route intraperitoneal; settings: in vivo, 144 h
Mus musculus [25] = experiment: Toxicity in ICR-DUB mouse assessed as body weight loss at 50 mg/kg, ip; assay type: organism-based; design: dose 50 mg/kg, route intraperitoneal; settings: in vivo
Mus musculus [26] = experiment: Toxicity in ICR-DUB mouse assessed as grooming at 50 mg/kg, ip; assay type: organism-based; design: dose 50 mg/kg, route intraperitoneal; settings: in vivo
Mus musculus [27] = experiment: Neuroleptic activity in mouse assessed as suppression of conditioned avoidance behavior by measuring mean correct responses level at 20 mg/kg, ip administered 7 days prior to electric shock challenge; assay type: functional, organism-based; design: dose 20 mg/kg

SMILES | Activity (Mus musculus [1]) [%] | Activity (Mus musculus [2]) [%] | Activity (Mus musculus [3]) [%] | Activity (Mus musculus [5]) [%] | ED50 (Mus musculus [6]) [mg/kg] | ED50 (Mus musculus [7]) | ED50 (Mus musculus [8]) [mg/kg] | ED50 (Mus musculus [9]) | ED50 (Mus musculus [10]) | Activity (Mus musculus [11]) [%] | Activity (Mus musculus [12]) [%] | Activity (Mus musculus [13]) [%] | ED50 (Mus musculus [14]) [mg/kg] | ED50 (Mus musculus [15]) [mg/kg] | ED50 (Mus musculus [16]) [mg/kg] | further results
CC(=O)c1ccc2c(c1)N(CCCN1CCC(C(=O)c3ccc(F)cc3)CC1)c1ccccc1S2.O.O=C(O)/C=C/C(=O)O | 55 | 55 | 95 | 43 | 22.5 | 17.5 mg/kg | > 64 | 60 mg/kg | inactive | 95 | 73 | 61 | – | – | – | Activity (Mus musculus [4]): 100%
O=C(c1ccc(Cl)c(Cl)c1)C1CCN(CCCN2c3ccccc3Sc3ccc(Cl)cc32)CC1 | 95 | 93 | – | 92 | – | – | – | – | inactive | 97 | 97 | 97 | > 16 | – | – | –
CN(C)CCCN1c2ccccc2Sc2ccc(Cl)cc21 [CHLORPROMAZINE] | 72 | 88 | 95 | 37 | > 32 | Active | – | – | – | 96 | 42 | 28 | 0.28 | 3.65 | – | –
O.O=C(O)/C=C/C(=O)O.O=C(c1ccc(F)cc1)C1CCN(CCCN2c3ccccc3Sc3ccccc32)CC1 | 93 | 87 | 98 | 75 | 12.1 | > 50 mg/kg | – | – | inactive | 97 | 63 | 70 | 0.94 | 1.27 | 0.35 | –
O=C(O)/C=C/C(=O)O.O=C(c1ccc(F)cc1)C1CCN(CCCN2c3ccccc3Sc3ccc(Cl)cc32)CC1 | 40 | 57 | 95 | 32 | 4.6 | 8.8 mg/kg | 20.9 | > 60 mg/kg | inactive | 96 | 80 | 38 | 0.17 | 0.72 | 0.53 | Activity (Mus musculus [17]): Toxic; Activity (Mus musculus [18]): Toxic; Activity (Mus musculus [19]): Toxic
O=C(O)/C=C/C(=O)O.O=C(c1ccc(F)cc1)C1CCN(CCCN2c3ccccc3Sc3ccc(C(F)(F)F)cc32)CC1 [DUOPERONE FUMARATE] | 45 | 58 | 58 | 80 | 4.7 | 15.2 mg/kg | 27 | 28.4 mg/kg | 45.5 mg/kg | 92 | 98 | 88 | – | – | – | Activity (Mus musculus [4]): 58%; Activity (Mus musculus [20]): 95%; Activity (Mus musculus [21]): Toxic; ED50 (Mus musculus [22]): 26.5 mg/kg; Activity (Mus musculus [23]): Toxic; Activity (Mus musculus [24]): Toxic; Activity (Mus musculus [25]): Non-toxic; Activity (Mus musculus [26]): Non-toxic
OC1(c2ccc(Cl)c(C(F)(F)F)c2)CCN(CCCC(c2ccc(F)cc2)c2ccc(F)cc2)CC1 [PENFLURIDOL] | – | – | – | – | 3 | 17 mg/kg | 47.5 | Active | – | – | – | – | 1.28 | 1.52 | 1.82 | Activity (Mus musculus [27]): Active
O=C(CCCN1CCC(O)(c2ccc(Cl)cc2)CC1)c1ccc(F)cc1 [HALOPERIDOL] | – | – | – | – | 16 | Active | – | – | – | – | – | – | 0.09 | 0.58 | – | –
